According to ChEMBL document CHEMBL1145402, “Discovery of potent and muscle selective androgen receptor modulators through scaffold modifications” (J Med Chem, 2007):
Converted amounts (≈) assume the structure as drawn.

Assays:
[1] = molecular target: T1, Androgen receptor (Homo sapiens, UniProt P10275); assay: Displacement of [3H]DHT from androgen receptor expressed in MDA-MB-453 cells; assay type: cell-based
T1 sequence (P10275 whole entry): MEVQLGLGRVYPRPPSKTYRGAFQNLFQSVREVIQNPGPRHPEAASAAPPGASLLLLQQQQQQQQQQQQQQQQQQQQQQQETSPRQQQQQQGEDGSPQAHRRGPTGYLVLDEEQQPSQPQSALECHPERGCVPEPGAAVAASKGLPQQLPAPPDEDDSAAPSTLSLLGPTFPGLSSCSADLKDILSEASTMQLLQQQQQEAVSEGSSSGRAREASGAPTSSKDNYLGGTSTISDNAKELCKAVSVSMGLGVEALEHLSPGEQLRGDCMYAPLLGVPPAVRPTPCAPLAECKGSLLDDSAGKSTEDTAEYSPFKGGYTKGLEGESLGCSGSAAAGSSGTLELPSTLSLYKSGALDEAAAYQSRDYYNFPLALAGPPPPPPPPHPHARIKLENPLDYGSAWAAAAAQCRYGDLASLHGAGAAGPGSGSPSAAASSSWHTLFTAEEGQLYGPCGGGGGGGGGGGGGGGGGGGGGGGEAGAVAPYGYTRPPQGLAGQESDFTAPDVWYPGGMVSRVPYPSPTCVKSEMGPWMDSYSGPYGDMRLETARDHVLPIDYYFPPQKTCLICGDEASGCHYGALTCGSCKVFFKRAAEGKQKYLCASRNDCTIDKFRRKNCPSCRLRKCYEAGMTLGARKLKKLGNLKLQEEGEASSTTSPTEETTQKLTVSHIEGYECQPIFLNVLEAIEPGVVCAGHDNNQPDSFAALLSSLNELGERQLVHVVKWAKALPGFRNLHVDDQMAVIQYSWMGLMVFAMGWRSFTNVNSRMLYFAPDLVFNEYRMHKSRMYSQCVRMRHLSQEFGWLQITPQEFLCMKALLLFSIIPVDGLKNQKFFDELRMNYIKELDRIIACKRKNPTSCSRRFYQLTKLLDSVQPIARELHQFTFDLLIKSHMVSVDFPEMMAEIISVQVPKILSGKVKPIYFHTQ

[2] = molecular target: T1, Androgen receptor; assay: Agonist activity at androgen receptor expressed in C2C12 mouse cells by luciferase reporter transactivation assay; assay type: functional, cell-based
[3] = AUC(0-4h) in Sprague-Dawley rat at 10 mg/kg; assay type: ADME, organism-based; set-up: time < 5 hr, dose 10 mg/kg; conditions: plasma
[4] = test system: Rattus norvegicus; assay: Stimulation of ventral prostate tissue weight in Sprague-Dawley rat at 1 mg/kg, po after 14 days; assay type: functional, Prostate gland
Procedure, shortened: (§1)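 Mature male rats were castrated two weeks before treatment. Compound was given […] once daily for two weeks, then levator ani muscle and ventral prostate were weighed. Weights are expressed as percent of a sham-operated, vehicle-treated intact control group, ±SEM.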

[5] = test system: Rattus norvegicus; assay: Stimulation of levator ani muscle weight in Sprague-Dawley rat at 1 mg/kg, po after 14 days; assay type: functional; procedure, shortened: as §1
[6] = (§2) Cmax in Sprague-Dawley rat at 10 mg/kg, po; assay type: ADME, organism-based; set-up: dose 10 mg/kg, route oral; conditions: in vivo
[7] = Aqueous solubility of the compound; assay type: physicochemical
[8] = test system: Rattus norvegicus; assay: Stimulation of levator ani muscle weight in Sprague-Dawley rat at 0.01 mg/kg, po after 14 days; assay type: functional
[9] = test system: Rattus norvegicus; assay: Stimulation of ventral prostate tissue weight in Sprague-Dawley rat at 0.01 mg/kg, po after 14 days; assay type: functional, Prostate gland
[10] = test system: Rattus norvegicus; assay: Stimulation of ventral prostate tissue weight in Sprague-Dawley rat at 3 mg/kg, po after 14 days; assay type: functional, Prostate gland; procedure, shortened: as §1
[11] = test system: Rattus norvegicus; assay: Stimulation of levator ani muscle weight in Sprague-Dawley rat at 3 mg/kg, po after 14 days; assay type: functional; procedure, shortened: as §1
[12] = molecular target: hERG (Homo sapiens, UniProt Q12809); assay: Inhibition of hERG at 30 uM by patch clamp method; assay type: toxicity
Sequence of hERG (Q12809 whole entry): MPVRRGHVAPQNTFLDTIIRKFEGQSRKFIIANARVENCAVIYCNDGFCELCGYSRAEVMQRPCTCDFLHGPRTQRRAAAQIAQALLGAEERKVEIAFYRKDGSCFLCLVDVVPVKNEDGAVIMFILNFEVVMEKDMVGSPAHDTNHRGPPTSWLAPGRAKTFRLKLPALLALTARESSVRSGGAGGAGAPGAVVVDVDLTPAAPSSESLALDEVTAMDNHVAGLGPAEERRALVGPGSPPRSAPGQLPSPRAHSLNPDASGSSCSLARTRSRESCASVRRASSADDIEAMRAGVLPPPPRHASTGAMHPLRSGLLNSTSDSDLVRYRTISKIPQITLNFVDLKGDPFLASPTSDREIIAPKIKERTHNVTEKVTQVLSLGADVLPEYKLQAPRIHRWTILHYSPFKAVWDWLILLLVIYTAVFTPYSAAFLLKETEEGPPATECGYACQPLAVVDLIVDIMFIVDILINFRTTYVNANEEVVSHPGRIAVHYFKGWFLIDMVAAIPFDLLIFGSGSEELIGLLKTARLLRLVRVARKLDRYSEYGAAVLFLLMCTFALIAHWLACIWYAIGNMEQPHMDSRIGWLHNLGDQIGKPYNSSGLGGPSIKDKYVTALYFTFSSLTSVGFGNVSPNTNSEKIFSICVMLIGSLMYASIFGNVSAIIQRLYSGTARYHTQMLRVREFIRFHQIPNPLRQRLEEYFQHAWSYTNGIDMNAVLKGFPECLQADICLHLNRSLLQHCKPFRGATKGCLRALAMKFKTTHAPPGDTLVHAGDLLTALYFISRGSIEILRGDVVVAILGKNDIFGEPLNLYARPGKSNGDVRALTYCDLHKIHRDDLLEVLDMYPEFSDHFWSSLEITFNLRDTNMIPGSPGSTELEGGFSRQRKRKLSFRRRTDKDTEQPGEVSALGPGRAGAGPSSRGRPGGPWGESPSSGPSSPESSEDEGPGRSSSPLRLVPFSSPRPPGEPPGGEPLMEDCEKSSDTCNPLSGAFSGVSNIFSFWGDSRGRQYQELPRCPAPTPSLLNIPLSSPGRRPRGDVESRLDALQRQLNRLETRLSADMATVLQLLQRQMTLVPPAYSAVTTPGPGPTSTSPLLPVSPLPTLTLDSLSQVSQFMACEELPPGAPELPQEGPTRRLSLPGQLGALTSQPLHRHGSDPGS

[13] = Toxicity against human hepatocyte; assay type: cell-based; conditions: hepatocytes
[14] = molecular target: Cytochrome P450 3A4 (Homo sapiens, UniProt P08684); assay: Inhibition of CYP3A4; assay type: ADME
Sequence of Cytochrome P450 3A4 (P08684 whole entry): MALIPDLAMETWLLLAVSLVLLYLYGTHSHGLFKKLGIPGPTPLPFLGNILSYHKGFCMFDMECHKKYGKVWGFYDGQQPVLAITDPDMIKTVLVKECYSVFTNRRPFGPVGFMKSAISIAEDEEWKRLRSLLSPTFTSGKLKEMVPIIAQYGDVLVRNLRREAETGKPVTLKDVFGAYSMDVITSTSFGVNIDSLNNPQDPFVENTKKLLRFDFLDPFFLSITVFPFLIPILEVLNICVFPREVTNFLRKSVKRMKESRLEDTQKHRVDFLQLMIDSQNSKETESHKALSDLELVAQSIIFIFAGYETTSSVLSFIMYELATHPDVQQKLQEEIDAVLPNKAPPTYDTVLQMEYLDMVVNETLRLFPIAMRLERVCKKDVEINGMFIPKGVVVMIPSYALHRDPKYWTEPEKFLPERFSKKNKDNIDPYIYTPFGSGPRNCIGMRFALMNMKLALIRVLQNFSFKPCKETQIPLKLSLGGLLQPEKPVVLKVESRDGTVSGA

[15] = molecular target: T2, Glucocorticoid receptor (Homo sapiens, UniProt P04150); assay: Binding affinity to glucocorticoid receptor
T2 sequence (P04150 whole entry): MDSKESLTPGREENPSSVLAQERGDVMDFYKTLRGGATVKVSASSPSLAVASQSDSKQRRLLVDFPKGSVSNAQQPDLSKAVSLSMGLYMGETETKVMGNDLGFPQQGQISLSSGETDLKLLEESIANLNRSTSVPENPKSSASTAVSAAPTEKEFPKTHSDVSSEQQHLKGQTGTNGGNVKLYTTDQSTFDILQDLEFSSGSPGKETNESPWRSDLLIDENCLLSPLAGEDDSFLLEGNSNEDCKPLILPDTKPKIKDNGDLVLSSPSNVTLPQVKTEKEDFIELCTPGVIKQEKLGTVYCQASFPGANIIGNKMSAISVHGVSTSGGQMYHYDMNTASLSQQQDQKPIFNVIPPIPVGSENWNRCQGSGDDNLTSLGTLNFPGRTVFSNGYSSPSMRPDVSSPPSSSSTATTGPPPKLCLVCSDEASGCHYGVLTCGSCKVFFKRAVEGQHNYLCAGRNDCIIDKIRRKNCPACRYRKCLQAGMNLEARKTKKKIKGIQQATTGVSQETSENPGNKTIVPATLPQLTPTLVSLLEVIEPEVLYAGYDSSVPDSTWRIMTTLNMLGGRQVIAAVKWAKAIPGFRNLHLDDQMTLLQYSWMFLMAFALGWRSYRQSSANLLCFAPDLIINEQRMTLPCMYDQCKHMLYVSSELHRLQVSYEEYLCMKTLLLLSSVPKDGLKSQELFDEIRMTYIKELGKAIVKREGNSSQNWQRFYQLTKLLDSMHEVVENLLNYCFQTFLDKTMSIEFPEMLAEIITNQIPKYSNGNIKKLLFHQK

[16] = molecular target: T3, Aromatase (Homo sapiens, UniProt P11511); assay: Inhibition of aromatase
T3 sequence (P11511 whole entry): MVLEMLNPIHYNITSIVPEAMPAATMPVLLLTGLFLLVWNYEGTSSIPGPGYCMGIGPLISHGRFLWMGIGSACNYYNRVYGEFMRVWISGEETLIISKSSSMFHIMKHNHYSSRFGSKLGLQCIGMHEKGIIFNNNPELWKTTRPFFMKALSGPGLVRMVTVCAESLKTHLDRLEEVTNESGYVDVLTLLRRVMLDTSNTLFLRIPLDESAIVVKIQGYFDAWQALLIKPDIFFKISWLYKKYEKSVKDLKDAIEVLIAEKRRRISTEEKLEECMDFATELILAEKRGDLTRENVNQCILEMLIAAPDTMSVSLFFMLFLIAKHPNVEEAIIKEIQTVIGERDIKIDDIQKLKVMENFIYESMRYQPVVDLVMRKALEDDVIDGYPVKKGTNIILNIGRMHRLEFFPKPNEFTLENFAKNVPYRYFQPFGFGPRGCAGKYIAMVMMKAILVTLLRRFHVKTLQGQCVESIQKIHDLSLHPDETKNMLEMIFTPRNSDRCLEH

[17] = Binding affinity to progesterone receptor; set-up: species or system Homo sapiens
[18] = Bioavailability in Sprague-Dawley rat at 10 mg/kg, po; assay type: ADME, organism-based; conditions: in vivo
Procedure, shortened: (§3)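 Rat pharmacokinetics used 5 mg/kg i.v. and 10 mg/kg p.o. dosing. Oral bioavailability (F%), half-life, oral Tmax and total body clearance were derived from plasma concentrations.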

[19] = molecular target: T4, Cytochrome P450 1A2 (Homo sapiens, UniProt P05177); assay: Inhibition of CYP1A2; assay type: ADME
T4 sequence (P05177 whole entry): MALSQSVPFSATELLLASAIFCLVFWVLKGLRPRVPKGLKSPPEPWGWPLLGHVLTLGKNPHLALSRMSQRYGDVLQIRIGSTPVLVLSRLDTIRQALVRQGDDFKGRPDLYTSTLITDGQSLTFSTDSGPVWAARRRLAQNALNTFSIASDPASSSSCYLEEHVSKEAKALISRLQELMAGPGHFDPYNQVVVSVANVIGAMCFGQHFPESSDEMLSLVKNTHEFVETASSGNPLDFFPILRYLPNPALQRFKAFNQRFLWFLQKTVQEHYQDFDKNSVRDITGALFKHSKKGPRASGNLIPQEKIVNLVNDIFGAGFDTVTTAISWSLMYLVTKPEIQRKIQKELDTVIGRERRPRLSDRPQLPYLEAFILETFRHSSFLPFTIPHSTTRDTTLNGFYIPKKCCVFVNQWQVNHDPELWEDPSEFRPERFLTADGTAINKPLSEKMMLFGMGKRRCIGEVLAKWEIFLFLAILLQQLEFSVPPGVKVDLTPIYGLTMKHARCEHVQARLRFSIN

[20] = molecular target: Estrogen receptor (Homo sapiens, UniProt P03372); assay: Binding affinity to ERalpha
Sequence of Estrogen receptor (P03372 whole entry, looked up): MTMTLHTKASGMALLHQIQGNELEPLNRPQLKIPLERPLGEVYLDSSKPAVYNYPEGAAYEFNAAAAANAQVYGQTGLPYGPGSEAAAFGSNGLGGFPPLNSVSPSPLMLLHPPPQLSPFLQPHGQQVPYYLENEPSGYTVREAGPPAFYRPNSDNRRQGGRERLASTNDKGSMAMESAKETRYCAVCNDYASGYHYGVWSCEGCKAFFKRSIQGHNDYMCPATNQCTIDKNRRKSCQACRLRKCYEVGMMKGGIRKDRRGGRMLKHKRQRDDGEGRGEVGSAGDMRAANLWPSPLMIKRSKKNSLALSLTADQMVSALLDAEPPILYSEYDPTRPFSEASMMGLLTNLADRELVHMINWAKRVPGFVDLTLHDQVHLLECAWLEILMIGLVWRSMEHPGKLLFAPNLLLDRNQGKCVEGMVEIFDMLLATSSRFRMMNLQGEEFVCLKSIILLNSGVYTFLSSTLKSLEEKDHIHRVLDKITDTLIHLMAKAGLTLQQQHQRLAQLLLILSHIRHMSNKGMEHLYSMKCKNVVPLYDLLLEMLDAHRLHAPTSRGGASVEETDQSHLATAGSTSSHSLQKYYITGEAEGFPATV

[21] = molecular target: T5, Sex hormone-binding globulin (Homo sapiens, UniProt P04278); assay: Binding affinity to SHBG
T5 sequence (P04278 whole entry): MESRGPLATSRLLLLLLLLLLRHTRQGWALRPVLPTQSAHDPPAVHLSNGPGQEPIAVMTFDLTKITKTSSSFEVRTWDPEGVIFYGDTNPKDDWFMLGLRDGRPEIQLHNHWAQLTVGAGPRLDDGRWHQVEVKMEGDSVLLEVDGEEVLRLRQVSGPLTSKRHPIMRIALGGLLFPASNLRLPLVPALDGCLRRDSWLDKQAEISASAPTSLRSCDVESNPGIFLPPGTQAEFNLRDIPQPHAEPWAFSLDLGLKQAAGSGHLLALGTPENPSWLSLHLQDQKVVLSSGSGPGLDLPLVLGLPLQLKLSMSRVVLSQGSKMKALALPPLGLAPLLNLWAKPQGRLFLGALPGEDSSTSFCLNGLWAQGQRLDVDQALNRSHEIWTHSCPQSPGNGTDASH

[22] = Clearance in Sprague-Dawley rat at 10 mg/kg, po and 5 mg/kg, iv; assay type: ADME, organism-based; conditions: in vivo; procedure, shortened: as §3
[23] = molecular target: Cytochrome P450 2C9 (Homo sapiens, UniProt P11712); assay: Inhibition of CYP2C9; assay type: ADME
Sequence of Cytochrome P450 2C9 (P11712 whole entry): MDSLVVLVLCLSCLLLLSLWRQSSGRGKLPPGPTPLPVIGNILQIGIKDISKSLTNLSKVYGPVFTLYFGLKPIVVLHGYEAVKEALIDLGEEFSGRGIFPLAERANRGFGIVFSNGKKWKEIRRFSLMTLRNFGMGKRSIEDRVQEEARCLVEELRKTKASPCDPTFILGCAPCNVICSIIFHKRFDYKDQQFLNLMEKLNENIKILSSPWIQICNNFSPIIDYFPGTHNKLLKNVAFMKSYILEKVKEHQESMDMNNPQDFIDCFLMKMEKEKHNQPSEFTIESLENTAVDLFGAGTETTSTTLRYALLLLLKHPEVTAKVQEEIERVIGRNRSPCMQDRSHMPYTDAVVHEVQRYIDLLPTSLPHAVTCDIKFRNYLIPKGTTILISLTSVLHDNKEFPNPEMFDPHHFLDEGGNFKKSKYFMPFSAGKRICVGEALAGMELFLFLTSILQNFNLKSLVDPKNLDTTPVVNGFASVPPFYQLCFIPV

[24] = molecular target: Cytochrome P450 2C19 (Homo sapiens, UniProt P33261); assay: Inhibition of CYP2C19; assay type: ADME
Sequence of Cytochrome P450 2C19 (P33261 whole entry): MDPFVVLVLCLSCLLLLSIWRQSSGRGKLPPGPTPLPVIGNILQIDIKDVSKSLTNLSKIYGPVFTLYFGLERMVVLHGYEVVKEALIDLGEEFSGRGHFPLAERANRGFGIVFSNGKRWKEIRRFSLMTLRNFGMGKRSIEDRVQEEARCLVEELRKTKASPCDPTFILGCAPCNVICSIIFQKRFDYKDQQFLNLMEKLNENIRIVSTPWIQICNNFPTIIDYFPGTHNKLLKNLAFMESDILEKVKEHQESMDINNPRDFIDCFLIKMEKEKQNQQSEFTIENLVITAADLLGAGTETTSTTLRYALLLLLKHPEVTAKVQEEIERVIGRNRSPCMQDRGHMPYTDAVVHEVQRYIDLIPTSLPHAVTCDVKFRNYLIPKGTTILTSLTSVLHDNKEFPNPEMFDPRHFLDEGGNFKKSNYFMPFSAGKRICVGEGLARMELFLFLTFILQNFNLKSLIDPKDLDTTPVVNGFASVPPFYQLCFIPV

[25] = Half life in Sprague-Dawley rat at 10 mg/kg, po and 5 mg/kg, iv; assay type: ADME, organism-based; conditions: in vivo; procedure, shortened: as §3
[26] = Tmax in Sprague-Dawley rat at 10 mg/kg, po; assay type: ADME, organism-based; set-up: dose 10 mg/kg, route oral; conditions: in vivo; procedure, shortened: as §3
[27] = molecular target: Cytochrome P450 2D6 (Homo sapiens, UniProt P10635); assay: Inhibition of CYP2D6; assay type: ADME
Sequence of Cytochrome P450 2D6 (P10635 whole entry): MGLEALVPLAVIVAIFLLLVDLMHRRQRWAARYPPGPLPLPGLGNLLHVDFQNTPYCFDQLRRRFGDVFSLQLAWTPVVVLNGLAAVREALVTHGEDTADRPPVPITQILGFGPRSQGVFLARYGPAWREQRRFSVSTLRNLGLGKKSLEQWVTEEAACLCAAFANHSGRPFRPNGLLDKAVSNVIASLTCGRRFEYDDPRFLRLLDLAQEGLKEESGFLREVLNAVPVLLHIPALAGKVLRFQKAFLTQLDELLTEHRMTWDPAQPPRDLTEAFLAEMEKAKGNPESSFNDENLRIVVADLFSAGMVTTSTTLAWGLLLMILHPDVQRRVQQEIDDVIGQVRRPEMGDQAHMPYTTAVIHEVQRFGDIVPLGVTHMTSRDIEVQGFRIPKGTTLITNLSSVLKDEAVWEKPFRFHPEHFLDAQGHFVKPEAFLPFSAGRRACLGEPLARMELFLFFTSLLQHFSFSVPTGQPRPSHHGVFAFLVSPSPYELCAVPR

[28] = as §2; assay type: ADME, organism-based; set-up: dose 10 mg/kg, route oral; conditions: in vivo; remark: listed apart in the source

Row | Structure (SMILES) | Ki [1] [nM] | EC50 [2] [nM] | AUC(0-t) at 5 h [3] [µM·h] | Activity [4] [%] | Activity [5] [%] | Cmax [6] [nM] | solubility [7] [µg/mL] | other results
1 | CC[C@H]1[C@@H]2[C@H](O)CCN2C(=O)N1c1ccc(C#N)c(Cl)c1C | 0.7 | 2.6 | – | – | – | – | – | –
2 | Cc1c(N2C(=O)N3CC[C@@H](O)[C@H]3[C@@H]2C(F)(F)F)ccc(C#N)c1Cl | 1 | 2.9 | 1.18 | 3 | 40 | 819 | – | –
3 | Cc1c(N2C(=O)N3CC[C@@H](O)[C@H]3[C@H]2C(F)(F)F)ccc(C#N)c1Cl | 2.2 | 2.1 | 0.63 | 1 | 30 | 245 | 1140 (≈ 3170 µM) | –
4 | Cc1c(N2C(=O)[C@@H]3[C@H](O)CCN3C2=O)ccc(C#N)c1Cl | – | – | 8.8 | – | – | 6900 | – | Activity [8]: 59%; Activity [9]: 3%
5 | Cc1c(N2C[C@@H]3[C@H](O)CCN3C2=O)ccc(C#N)c1Cl | 2 | 15 | 6.38 | 14 | 66 | 3970 | 245 (≈ 840 µM) | –
6 | Cc1c(N2C(=O)N3CC[C@H](O)[C@H]3[C@@H]2C)ccc(C#N)c1Cl | – | – | 2.89 | – | – | 1620 | 613 (≈ 2000 µM) | Activity [10]: 4%; Activity [11]: 44%
7 | CC[C@H]1[C@@H]2[C@@H](O)CCN2C(=O)N1c1ccc(C#N)c(Cl)c1C | 0.9 | 1.8 | 6.08 | 24 | 101 | 3100 | 242 (≈ 757 µM) | inhibition at 30 µM [12]: 6%; IC50 [13]: > 200000 nM; IC50 [14]: > 40000 nM; Ki [15]: > 10000 nM; IC50 [16]: > 100000 nM; Ki [17]: > 10000 nM; bioavailability [18]: 65%; IC50 [19]: > 40000 nM; Ki [20]: > 10000 nM; Ki [21]: > 100000 nM; clearance [22]: 58 mL/min/kg; IC50 [23]: > 40000 nM; IC50 [24]: 7600 nM; half-life [25]: 5.5 h; Tmax [26]: 0.8 h; IC50 [27]: > 40000 nM; Cmax [28]: 2100 nM
